MC4R ag barr: human MC4R agonism via beta-arrestin; P32245; U2OS MC4R beta-arrestin complementation, luminescence; percent of melanotan II response, DMSO zero; activation, % at 8.9 µM; 360,000 tested, 0.98% active;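 active = activation above a per-plate cutoff, the mean activation of sample wells on that plate plus 3 SD, cut at about 8% in these data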
Target sequence (P32245 whole entry, looked up): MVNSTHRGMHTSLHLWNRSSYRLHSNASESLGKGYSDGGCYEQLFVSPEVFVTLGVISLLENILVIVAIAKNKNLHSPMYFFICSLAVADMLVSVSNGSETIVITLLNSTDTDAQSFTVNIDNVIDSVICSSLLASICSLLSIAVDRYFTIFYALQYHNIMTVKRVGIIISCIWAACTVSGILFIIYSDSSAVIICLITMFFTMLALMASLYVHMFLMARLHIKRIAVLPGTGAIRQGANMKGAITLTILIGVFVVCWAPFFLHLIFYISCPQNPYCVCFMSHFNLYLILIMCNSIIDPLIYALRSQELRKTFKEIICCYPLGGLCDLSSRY
Bfl-1 A1 inh: inhibitors of the anti-apoptotic protein A1, read as caspase activation | MEF A1-2A-BIM cells, Caspase-Glo 3/7 luminescence, 3 h; percent of clofoctol response, vehicle zero | AID 2462 | 330,000 tested, 0.066% active | caspase activation, % (test concentration not listed);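 active = over half of replicate activation scores above 10%, or exactly half above 10 with the replicate mean above 10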
UPR CHOP act: activators of apoptotic arm of unfolded protein response (CHOP). activation, % at 10 µM. CHO-CHOP luciferase reporter, UPR activation, luminescence; percent of tunicamycin response over DMSO baseline. 330,000 tested, 0.34% active. AID 449763;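 active = at 10 µM dose, activation of 40% or more, normalized to positive control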;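 also: 100% = tunicamycin at 10 µg/mL and 0% = DMSO alone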
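measured by = luciferase luminescence | assay system = CHO-CHOP cells, stable luciferase reporter of PERK-eIF2a-CHOP signalling | amount = 500 reporter cells seeded per well | timing = 6 h compound exposure at 37 °C after overnight seeding | controls = positive tunicamycin 10 µg/mL, negative DMSO alone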
MC4R antag cAMP: human MC4R antagonism in cAMP assay; P32245; MC4R-expressing cells, MTII-stimulated cAMP, LANCE TR-FRET; 360,000 tested, 0.48% active; inhibition, % at 6.5 µM;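 active = inhibition above its plate's cutoff, the mean of tested wells on that plate plus 3 SD, cut at about 29% in these data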;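 also: 0% = Melanotan II alone and 100% = Melanotan II plus saturating MCL0020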
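System – human MC4R-expressing U2OS cells · Also added – Melanotan II · Dosing – one concentration, 6.5 µM nominal · Timing – 30-min compound, 1-h challenge, 1-h detection, room temperature · Measured by – Eu-cAMP/anti-cAMP TR-FRET, emission 671 nm · Replicates – singlicate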
UPR XBP1 act: adaptive UPR (XBP1) activation; CHO-XBP1 luciferase reporter, IRE1-XBP1 UPR activation, luminescence; percent of tunicamycin response, DMSO as zero; activation, % at 20 µM; 330,000 tested, 0.33% active; AID 463104;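 active = versus positive control, 20 µM dose yields 30% or more activation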;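 also: 100% = tunicamycin at 10 µg/mL and 0% = DMSO only wells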
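Material: CHO cell line with stable XBP1 luciferase reporter; schedule: 16-18 h cell attachment at 37 °C, then 6 h compound exposure; signal: glow luminescence from Steady-Glo reagent; medium: serum-containing F12 medium, 10% FBS; benchmarks: tunicamycin 10 µg/mL and vehicle-only wells; read-out: percent activation relative to tunicamycin reference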
cAMP nonselect: counter-screen for MC4R antagonists: nonselective cAMP signaling inhibitors; shares compounds with MC4R antag cAMP; AID 602193; 1,600 tested, 26% active; inhibition, % at 6.5 µM; parental U2OS, forskolin cAMP, LANCE TR-FRET;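 active = mean inhibition over triplicates above the low-control well mean plus 3 SD, set per campaign, cut at about 13% in these data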;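 also: signal is single emission at 671 nm which falls as cellular cAMP rises; 0% = forskolin-stimulated wells and 100% = buffer without forskolin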
MC4R antag conf: human MC4R cAMP antagonism confirmation; shares compounds with MC4R antag cAMP; MC4R-expressing cells, MTII-stimulated cAMP, TR-FRET; inhibition, % at 6.5 µM; 1,600 tested, 27% active; AID 602195; in the data active = inhibition above about 29%;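 also: 0% = agonist stimulated wells alone and 100% = agonist stimulated wells plus saturating reference antagonist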
* hit, by the source's call; . = not tested or not shown; + = active, no number. Only some compounds are listed: those with a hit (about 2% of all), similar ones and a draw of the others.

SMILES	MC4R ag barr	Bfl-1 A1 inh	UPR CHOP act	MC4R antag cAMP	UPR XBP1 act	cAMP nonselect	MC4R antag conf
C=CCN1[C@@H](Cc2ccccc2)COCCS1(=O)=O	0	.	.	6	.	.	.
COc1cccc(N2CCN(c3ncnc4c3[nH]c3ccc(F)cc34)CC2C)c1 (centres undefined)	22*	1	-12	40*	-16	26*	51*
C[C@@H]1CN([C@H](C)CO)C(=O)CCCn2nncc2CO[C@H]1CN(C)S(=O)(=O)c1ccccc1F	1	.	.	7	.	.	.
Cc1ccc2[nH]cc(C(=O)CN3CCN(C)CC3)c2c1	-2	0	1	0	0	.	.
COc1ccc2oc(C(=O)OCC(=O)NCc3ccc(OC)c(OC)c3)c(C)c2c1	-1	.	-1	2	-1	.	.
CCCCn1c(=O)[nH]c(=O)c2c1nc(-c1ccc(OC)c(Br)c1)n2CC(C)C	2	0	1	17	3	.	.
CO[C@H](C(=O)N(C)C[C@@H]1OCc2ccccc2-c2c(n(C)c3ccccc23)C(=O)N([C@H](C)CO)C[C@@H]1C)c1ccccc1	-1	.	.	-5	.	.	.
CCC(Sc1nc2n[nH]c(C)c2c(=N)n1-c1ccc(C)c(Cl)c1)C(=O)N1CCOCC1 (centres undefined)	0	0	3	29*	3	6	35*
Cc1ccc(C2CC(=O)NC(SCc3ccccc3)=C2C#N)cc1 (centres undefined)	1	0	2	-2	2	.	.
CCCCC(=O)N(C)c1c(CC)nc2c(OCc3cccc(Cl)c3)cccn12	-1	.	.	1	.	.	.
O=C(CSc1nccc(=O)[nH]1)Nc1ccccc1Sc1ccccc1	1	3	-2	31*	-2	0	-12
Cc1cc(Br)c2nc3c(c(C(=O)O)c2c1)CCCCC3	3	0	.	+	.	+	.
CN(c1cccc(NC(=O)c2ccc(N(C)S(=O)(=O)c3ccccc3)cc2)c1)S(C)(=O)=O	0	0	1	42*	0	6	0
COc1ccc(-n2c(C)cc(C(=O)COC(=O)c3cc(NC(=O)c4cccs4)c(OC)c(OC)c3)c2C)cc1	0	0	2	2	-1	.	.
Cc1ccc2nc(-c3ccc(NC(=S)NC(=O)C(C)C)cc3)sc2c1	2	0	3	47*	-2	5	19
COc1ccc(NC(=O)c2cc(C3CCCCN3C(=O)c3cccs3)on2)c(C)c1 (centres undefined)	0	.	.	5	.	.	.
COc1ccc(C(O)c2nc(-c3ccc(F)c(Cl)c3)cs2)cc1 (centres undefined)	2	.	.	5	.	.	.
CCOC(=O)c1cnc(-n2[nH]c(C)cc2=O)[nH]c1=O	-1	0	-2	30*	-1	-4	2
COc1ccc(NC(=O)c2cccc(-n3c(C)ccc3C)c2)c(OC)c1	-1	0	1	29*	-1	1	-4
N#Cc1c(N2CCN(C(=O)c3ccco3)CC2)nc(-c2ccccc2)c2c1CCCC2	2	-1	0	34*	-3	8	43*
COc1ccc(CC2(CO)CCN(Cc3cc4ccccc4o3)CC2)cc1	-2	0	-3	5	-1	.	.
CCn1c2ccccc2c2cc([N+](=O)[O-])ccc21	-1	0	0	-2	-3	.	.
COc1ccc(CCNC(=O)c2ccc(F)c(S(=O)(=O)N3CCCCC3)c2)cc1	1	.	.	4	.	.	.
O=C(Nc1ccc(S(=O)(=O)Nc2nccs2)cc1)c1cccc(N2C(=O)c3ccccc3C2=O)c1	-1	1	-2	27	-3	.	.
O=C(N/N=C/c1cc2ccccc2nc1Cl)[C@H]1C[C@@H]1c1ccccc1	2	0	-1	14	2	.	.
SMILES	MC4R ag barr	Bfl-1 A1 inh	UPR CHOP act	MC4R antag cAMP	UPR XBP1 act	cAMP nonselect	MC4R antag conf
CCOc1ccc(OCC)c(NC(=O)CN(c2ccc(C)cc2)S(=O)(=O)c2c(C)noc2C)c1	0	1	5	32*	-2	1	9
Cc1ccc(/C=N\NC(=O)c2cc(OCC(F)(F)F)ccc2OCC(F)(F)F)cc1	14*	1	0	-2	4	.	.
CCOC(=O)c1c(NC(=O)C2CC2)sc2c1CC(C)(C)OC2	-2	0	6	9	-3	.	.
Cc1cc(C)c2oc(C(=O)Nc3ccc(S(=O)(=O)Nc4nccs4)cc3)cc(=O)c2c1	-2	0	0	20	-1	.	.
Cc1cc2c(c(=O)o1)C(c1cccs1)C(C#N)=C(N)O2 (centres undefined)	0	0	0	19	-6	.	.
CCCN(CCC)S(=O)(=O)c1ccc(Cl)c([N+](=O)[O-])c1	-4	0	1	41*	-1	31*	50*
COCCNc1ncnc2c1ncn2[C@H]1CN(Cc2ccccc2)C[C@@H](CO)O1	-1	.	.	-1	.	.	.
COc1cccc(C(C#N)NCCCNC(C#N)c2cccc(OC)c2OC)c1OC (centres undefined)	2	.	.	-2	.	.	.
Cc1c(C(=O)Nc2ccc(S(=O)(=O)Nc3ncccn3)cc2)oc2ccccc12	-2	-1	1	16	0	.	.
C=CCn1c(=O)c(C(=O)Nc2ncccc2C)c(O)c2ccccc21	0	.	.	8	.	.	.
CN(CC(=O)NCCCc1ccccc1)Cc1ccc(Br)cc1	5	-1	2	30*	-2	-3	-1
CS(=O)(=O)Cc1cccc(C(=O)NC2CCSc3ccccc32)c1 (centres undefined)	1	0	-3	32*	-4	5	-2
Cc1ccc(NC(=O)CSc2nnc(CNC(=O)c3cccs3)o2)cc1	1	0	-2	31*	0	0	-4
N#Cc1c(N2CCN(C(=O)c3ccccc3)CC2)nc(-c2ccccc2)c2c1CCCC2	-1	0	2	15	-3	.	.
COc1cc(S(=O)(=O)n2ccc(C)n2)ccc1Cl	0	0	1	29*	-1	1	-7
CC1(C(=O)NS(=O)(=O)c2cccc(F)c2)CCN1C(=O)CCc1ccccc1 (centres undefined)	1	.	.	18	.	.	.
COc1ccc(C(=O)N(C)[C@H]2C[C@H]3c4[nH]c5ccccc5c4CCN3C(=O)[C@H]2CO)cc1	-1	.	.	11	.	.	.
C[C@@H]1CN([C@H](C)CO)C(=O)c2cc(-c3ccc(C(=O)N(C)C)cc3)cnc2O[C@@H]1CN(C)C(=O)c1cccnc1	-1	.	.	8	.	.	.

Source: PubChem BioAssay
